In brackets after ≈: the same amount, converted by molar mass. Activity calls are given as the source filed them. The calls are words filed in the database; no cut-off is given here.
Key:
Aspergillus fumigatus [1] = experiment: Antimicrobial activity against Aspergillus fumigatus RCMB 02568 after 48 hrs by serial dilution method; format: functional; details: RCMB 02568, 48 h
How it was run: (§1)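 Serial twofold dilution in microtiter plates starting from a 100 mmol stock in DMSO; final concentrations 125 down to 0.12 […]. Incubated at 28°C and read on a microplate reader after 48 h. Amphotericin B was the reference. Run in triplicate, with the average taken. MIC was the lowest concentration inhibiting growth.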

Aspergillus fumigatus [2] = experiment: Antimicrobial activity against Aspergillus fumigatus RCMB 02568 assessed as diameter of zone inhibition at 100 ug/ml after 48 hrs by agar well diffusion assay; format: functional; details: for zone of inhibition at 100 µg/mL: RCMB 02568, 48 h, read-out: DIZ
How it was run: (§2)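 Agar well diffusion on malt agar plates seeded with the fungus, using 1 cm wells. Plates were held at 4°C for 1 h for diffusion, then incubated at 28°C. Inhibition zone diameters were measured at 48 h. Amphotericin B was the positive control. Run in triplicate, with the mean zone reported.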

Candida albicans [3] = experiment: Antimicrobial activity against Candida albicans RCMB 05036 assessed as diameter of zone inhibition at 100 ug/ml after 48 hrs by agar well diffusion assay; format: functional; details: for zone of inhibition at 100 µg/mL: RCMB 05036, 48 h, read-out: DIZ; how it was run: as §2
Streptococcus pneumoniae [4] = experiment: Antimicrobial activity against Streptococcus pneumoniae RCMB 010010 assessed as diameter of zone inhibition at 100 ug/ml after 24 hrs by agar well diffusion assay; format: functional; details: for zone of inhibition at 100 µg/mL: RCMB 010010, 24 h, read-out: DIZ
How it was run: (§3)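 Agar well diffusion on nutrient agar plates seeded with the bacterium, using 1 cm wells. Plates were held at 4°C for 1 h for diffusion, then incubated at 37°C. Inhibition zone diameters were measured at 24 h. Ciprofloxacin was the positive control. Run in triplicate, with the mean zone reported.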

Staphylococcus aureus [5] = experiment: Antimicrobial activity against Staphylococcus aureus RCMB 010028 assessed as diameter of zone inhibition at 100 ug/ml after 24 hrs by agar well diffusion assay; format: functional; details: for zone of inhibition at 100 µg/mL: RCMB 010028, 24 h, read-out: DIZ; how it was run: as §3
Escherichia coli [6] = experiment: Antimicrobial activity against Escherichia coli RCMB 010052 assessed as diameter of zone inhibition at 100 ug/ml after 24 hrs by agar well diffusion assay; format: functional; details: for zone of inhibition at 100 µg/mL: RCMB 010052, 24 h, read-out: DIZ; how it was run: as §3
Candida albicans [7] = experiment: Antimicrobial activity against Candida albicans RCMB 05036 after 48 hrs by serial dilution method; format: functional; details: RCMB 05036, 48 h; how it was run: as §1
Streptococcus pneumoniae [8] = experiment: Antimicrobial activity against Streptococcus pneumoniae RCMB 010010 after 24 hrs by serial dilution method; format: functional; details: RCMB 010010, 24 h
How it was run: as §1, with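 “37°C” for “28°C”, “24” for “48”, “Ciprofloxacin” for “Amphotericin B”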

Staphylococcus aureus [9] = experiment: Antimicrobial activity against Staphylococcus aureus RCMB 010028 after 24 hrs by serial dilution method; format: functional; details: RCMB 010028, 24 h
How it was run: as §1, with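 “37°C” for “28°C”, “24” for “48”, “Ciprofloxacin” for “Amphotericin B”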

Escherichia coli [10] = experiment: Antimicrobial activity against Escherichia coli RCMB 010052 after 24 hrs by serial dilution method; format: functional; details: RCMB 010052, 24 h
How it was run: as §1, with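 “37°C” for “28°C”, “24” for “48”, “Ciprofloxacin” for “Amphotericin B”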

[11] = tested on: Mycobacterium tuberculosis; experiment: Antimycobacterial activity against Mycobacterium tuberculosis RCMB 010126 clinical isolate after 7 days by MABA; format: functional
How it was run: (§4)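 Inoculum from fresh LJ culture resuspended in 7H9-S broth with casitone, glycerol and OADC, adjusted to McFarland No. 1 and diluted 1:20. Serial two-fold compound dilutions in 7H9-S; isoniazid reference. Incubated 7 days at 37°C in air, then Alamar blue added and incubated overnight. Percent inhibition = 1 − (test well/growth-control mean) × 100; MIC = lowest concentration preventing blue-to-pink change.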

[12] = tested on: Mycobacterium tuberculosis; experiment: Antimycobacterial activity against Mycobacterium tuberculosis RCMB 010126 clinical isolate assessed as inhibition zone after 7 days by MABA; format: functional; how it was run: as §4
Escherichia coli [13] = experiment: Potency index, ratio of ciprofloxacin MIC to test compound MIC for Escherichia coli RCMB 010052; format: functional
Pseudomonas aeruginosa [14] = details: RCMB 010043, 100 ug/ml
Pseudomonas aeruginosa [15] = details: RCMB 010043
WI-38 = experiment: Cytotoxicity against human WI38 cells assessed as reduction in cell viability after 24 hrs by crystal violet staining-based colorimetric method; details: WI-38, 24 h
How it was run: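 WI-38 cells were grown in DMEM with 10% FBS at 37°C and 5% CO2, then seeded at 1×10^4 cells/well. Serial twofold dilutions were added, three wells per concentration. Viability was read by crystal violet stain, solubilised in 30% acetic acid, at 490 nm. Run in triplicate. IC50 was estimated from dose-response plots.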

[16] = Selectivity index, ratio of IC50 for human WI38 cells to MIC for Mycobacterium tuberculosis RCMB 010126 clinical isolate; format: toxicity; details: read-out: Selectivity Index
How it was run: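 WI-38 human lung fibroblasts grown in DMEM with 10% FBS at 37°C and 5% CO2, seeded at 1×10^4 cells/well, and exposed to serial two-fold dilutions in triplicate. Viability read by crystal violet stain at 490 nm. IC50 taken from dose-response plots. Ratio uses this IC50 against the MABA MIC for M. tuberculosis.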

Streptococcus pneumoniae [17] = experiment: Potency index, ratio of ampicillin MIC to test compound MIC for Streptococcus pneumoniae RCMB 010010; format: functional
[18] = Mycobacterium tuberculosis, RCMB 010126, 168 h

SMILES | MIC (Aspergillus fumigatus [1]) [µg/mL] | zone of inhibition at 100 µg/mL (Aspergillus fumigatus [2]) [mm] | zone of inhibition at 100 µg/mL (Candida albicans [3]) [mm] | zone of inhibition at 100 µg/mL (Streptococcus pneumoniae [4]) [mm] | zone of inhibition at 100 µg/mL (Staphylococcus aureus [5]) [mm] | zone of inhibition at 100 µg/mL (Escherichia coli [6]) [mm] | MIC (Candida albicans [7]) [µg/mL] | MIC (Streptococcus pneumoniae [8]) [µg/mL] | MIC (Staphylococcus aureus [9]) [µg/mL] | MIC (Escherichia coli [10]) [µg/mL] | MIC [11, 18] [µg/mL] | inhibition zone (IZ) [12] | DIZ (Pseudomonas aeruginosa [14]) | MIC (Pseudomonas aeruginosa [15]) | IC50 (WI-38) [µg/mL] | selectivity ratio [16] | also measured
Cc1nc(-c2cccc(Cl)c2)ccc1C(=O)N/N=C/c1ccc(Cl)cc1 | 1.95 (≈ 5.07 µM) | 20.3 | 17.9 | 21.3 | 19.6 | 23.7 | 3.9 (≈ 10.1 µM) | 1.95 (≈ 5.07 µM) | 1.95 (≈ 5.07 µM) | 0.49 (≈ 1.28 µM) | 6.24 (≈ 16.2 µM) | 43.25 mm | inactive | inactive |  |  | Ratio (Escherichia coli [13]): 2
COc1ccc(/C=N/NC(=O)c2ccc(-c3cccc(Cl)c3)nc2C)cc1OC | 3.9 (≈ 9.52 µM) | 19.3 | 17.2 | 19.6 | 17.9 | 21.6 | 15.6 (≈ 38.1 µM) | 3.9 (≈ 9.52 µM) | 7.81 (≈ 19.1 µM) | 1.95 (≈ 4.76 µM) | 0.78 (≈ 1.9 µM) | 73.58 mm | inactive | inactive | 168 (≈ 410 µM) | 215 | -logMIC [11]: 0.1079
COc1ccc(/C=N/NC(=O)c2ccc(-c3cccc(Cl)c3)nc2C)cc1 | 1.95 (≈ 5.13 µM) | 20.6 | 18.2 | 20.9 | 19.6 | 20.3 | 7.81 (≈ 20.6 µM) | 3.9 (≈ 10.3 µM) | 3.9 (≈ 10.3 µM) | 3.9 (≈ 10.3 µM) | 1.56 (≈ 4.11 µM) | 60.42 mm | inactive | inactive | 500 (≈ 1320 µM) | 321 | 
COc1ccc(OC)c(/C=N/NC(=O)c2ccc(-c3cccc(Cl)c3)nc2C)c1 | 0.98 (≈ 2.39 µM) | 22.6 | 21.2 | 22.5 | 21.3 | 22.3 | 1.95 (≈ 4.76 µM) | 0.98 (≈ 2.39 µM) | 1.95 (≈ 4.76 µM) | 0.98 (≈ 2.39 µM) | 0.39 (≈ 0.952 µM) | 82.35 mm | inactive | inactive | 188 (≈ 459 µM) | 482 | 
COc1ccc(/C=N/NC(=O)c2ccc(-c3ccc(Cl)cc3)nc2C)cc1 | 1.95 (≈ 5.13 µM) | 20.9 | 19.2 | 21.3 | 20.1 | 20.9 | 3.9 (≈ 10.3 µM) | 1.95 (≈ 5.13 µM) | 3.9 (≈ 10.3 µM) | 1.95 (≈ 5.13 µM) | 0.78 (≈ 2.05 µM) | 70.34 mm | inactive | inactive | 500 (≈ 1320 µM) | 641 | 
COc1cccc(/C=N/NC(=O)c2ccc(-c3ccc(Cl)cc3)nc2C)c1O | 1.95 (≈ 4.93 µM) | 21.3 | 20.3 | 22.3 | 20.5 | 21.5 | 3.9 (≈ 9.85 µM) | 0.98 (≈ 2.48 µM) | 1.95 (≈ 4.93 µM) | 1.95 (≈ 4.93 µM) | 0.39 (≈ 0.985 µM) | 80.63 mm | inactive | inactive | 500 (≈ 1260 µM) | 1280 | 
Cc1nc(-c2ccc(Cl)cc2)ccc1C(=O)N/N=C/c1ccc(O)cc1 | 3.9 (≈ 10.7 µM) | 19.3 | 17.3 | 20.3 | 18.3 | 19.2 | 15.6 (≈ 42.7 µM) | 3.9 (≈ 10.7 µM) | 7.81 (≈ 21.3 µM) | 3.9 (≈ 10.7 µM) | 3.12 (≈ 8.53 µM) | 53.21 mm | inactive | inactive | 500 (≈ 1370 µM) | 160 | 
COc1ccc(OC)c(/C=N/NC(=O)c2ccc(-c3ccc(Cl)cc3)nc2C)c1 | 0.98 (≈ 2.39 µM) | 24.3 | 22.5 | 24.3 | 22.3 | 24.3 | 0.98 (≈ 2.39 µM) | 0.49 (≈ 1.2 µM) | 0.98 (≈ 2.39 µM) | 0.49 (≈ 1.2 µM) | 0.39 (≈ 0.952 µM) | 85.32 mm | inactive | inactive | 500 (≈ 1220 µM) | 1280 | Ratio (Escherichia coli [13]): 2; Ratio (Streptococcus pneumoniae [17]): 2
COc1cc(/C=N/NC(=O)c2ccc(-c3ccc(Cl)cc3)nc2C)cc(OC)c1OC | 0.98 (≈ 2.23 µM) | 21.8 | 20.4 | 21.3 | 23.4 | 21.3 | 1.95 (≈ 4.43 µM) | 1.95 (≈ 4.43 µM) | 0.98 (≈ 2.23 µM) | 1.95 (≈ 4.43 µM) | 0.78 (≈ 1.77 µM) | 68.42 mm | inactive | inactive | 41.1 (≈ 93.4 µM) | 52.7 | 
O=C(N/N=C/c1ccc(Cl)cc1Cl)c1c[nH]c2cc(Cl)ccc2c1=O | 3.9 (≈ 9.88 µM) | 20.3 | 19.6 | 22.1 | 20.6 | 24.3 | 3.9 (≈ 9.88 µM) | 0.98 (≈ 2.48 µM) | 1.95 (≈ 4.94 µM) | 0.49 (≈ 1.24 µM) |  | inactive | inactive | inactive |  |  | MIC [11]: inactive; Ratio (Escherichia coli [13]): 2
COc1ccc(/C=N/NC(=O)c2ccc(-c3ccc(Cl)cc3)nc2C)cc1OC |  |  |  |  |  |  |  |  |  |  | 1.56 (≈ 3.81 µM) | 61.32 mm | inactive |  | 443 (≈ 1080 µM) | 284 | diameter of the inhibition zone (DIZ) (Aspergillus fumigatus [2]): inactive; diameter of the inhibition zone (DIZ) (Candida albicans [3]): inactive; diameter of the inhibition zone (DIZ) (Streptococcus pneumoniae [4]): inactive; diameter of the inhibition zone (DIZ) (Staphylococcus aureus [5]): inactive; diameter of the inhibition zone (DIZ) (Escherichia coli [6]): inactive
Cc1ccc(/C=N/NC(=O)c2ccc(-c3cccc(Cl)c3)nc2C)cc1 |  |  |  | 13.6 | 12.6 |  |  |  |  |  | 1.56 (≈ 4.29 µM) | 61.24 mm | inactive |  | 500 (≈ 1370 µM) | 321 | diameter of the inhibition zone (DIZ) (Aspergillus fumigatus [2]): inactive; diameter of the inhibition zone (DIZ) (Candida albicans [3]): inactive; diameter of the inhibition zone (DIZ) (Escherichia coli [6]): inactive
COc1cc(/C=N/NC(=O)c2c[nH]c3ccc(Cl)cc3c2=O)cc(OC)c1OC | 7.81 (≈ 18.8 µM) | 18.1 | 16.3 | 18.4 | 17.3 | 19.3 | 31.2 (≈ 75.2 µM) | 7.81 (≈ 18.8 µM) | 15.6 (≈ 37.6 µM) | 3.9 (≈ 9.38 µM) |  | inactive | inactive | inactive |  |  | MIC [11]: inactive

Reference: ChEMBL document CHEMBL4130356, “Design, synthesis and 2D QSAR study of novel pyridine and quinolone hydrazone derivatives as potential antimicrobial and antitubercular agents” (Eur J Med Chem, 2017)
